Holding throughout (format): functional
One test concerns SK-MEL-5. Nature of the test: Growth inhibition of human SK-MEL-5 cells. The note with it: read-out: ED50 (the source's name). A digest of the protocol:
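Tested at the NCI in its human disease-oriented in vitro screen of 60 tumour cell lines, following the Monks et al. methods. Activity is expressed as GI50, given as log molar values.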

Another test deals with COLO 205. Nature of the test: Growth inhibition of human COLO205 cells. The note with it: read-out: ED50 (the source's name).
For another test, the system named is KB. Nature of the test: Growth inhibition of human KB cells. Particulars: read-out: ED50 (the source's name). The procedure, abridged: (§1)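 In-house cytotoxicity assay following an NCI protocol, run on a panel of human tumour lines: KB nasopharyngeal epidermoid carcinoma and HCT-8 ileocecal adenocarcinoma. Potency is reported as ED50 in µg/mL.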
The test system of another test is HCT-8. Nature of the test: Growth inhibition of human HCT8 cells. The note with it: read-out: ED50 (the source's name). The procedure, abridged:
as §1

The subject of the next test is NCI-H522. As to the kind of experiment: Growth inhibition of human NCI-H522 cells.
The subject of the next test is HOP-18. Nature of the test: Growth inhibition of human HOP18 cells.
The next test concerns MOLT-4. As to the kind of experiment: Growth inhibition of human MOLT4 cells.
For another test, the system named is NCI-H226. Nature of the test: Growth inhibition of human NCI-H226 cells.

Converted amounts (≈) assume the structure as drawn. Some results are limits rather than exact numbers.

The results in this text go back to ChEMBL document CHEMBL1142636 (2000).

For the compound `CC1=CC(=O)c2c([nH]c3ccc(C)cc23)C1=O`, the EC50 with SK-MEL-5 was found to be 5.29 µg/mL (≈ 23.5 µM); in the test with COLO 205, 3.2 µg/mL (≈ 14.2 µM); in the test with KB, 4.6 µg/mL (≈ 20.4 µM); in the test on HCT-8, 5.47 µg/mL (≈ 24.3 µM).

For the compound `COc1cccc2c3c([nH]c12)C(=O)C(C)=CC3=O`, the EC50 in the test on SK-MEL-5 was 5.5 µg/mL (≈ 22.8 µM); in the test on COLO 205, 5.18 µg/mL (≈ 21.5 µM); with KB it was 0.92 µg/mL (≈ 3.81 µM); with HCT-8, 4.7 µg/mL (≈ 19.5 µM).

For `CC1=CC(=O)c2[nH]c3ccc(Cl)cc3c2C1=O`, the EC50 with SK-MEL-5 is 0.83 µg/mL (≈ 3.38 µM); in the test with COLO 205, above 20 µg/mL; in the test with KB it was 4.39 µg/mL (≈ 17.9 µM); in the test with HCT-8, 6.45 µg/mL (≈ 26.3 µM).

For `CC(C)=CCCC1(C)C=Cc2c(c(C)cc3c2[nH]c2cc(O)ccc23)O1` (stereo not given), the values for the GI50 in the test with NCI-H522, in the test on HOP-18 and with MOLT-4 were 6.76 µM, 7.41 µM and 0.00324 µM, respectively. Besides, the TGI with MOLT-4 (read-out: pTGI) was above 25.1 µM.

On to `COc1ccc2c3c([nH]c2c1)C(=O)C=C(C)C3=O`, for which the EC50 in the test with SK-MEL-5 is 7.25 µg/mL (≈ 30.1 µM); with COLO 205 it was above 20 µg/mL; with KB it was above 20 µg/mL; in the test with HCT-8, above 20 µg/mL.

Consider `CC1=CC(=O)c2c([nH]c3ccc(F)cc23)C1=O`, for which the EC50 in the test on SK-MEL-5 turned out to be 5.5 µg/mL (≈ 24 µM); in the test with COLO 205 it was 4.5 µg/mL (≈ 19.6 µM); in the test on KB, 2.03 µg/mL (≈ 8.86 µM); in the test with HCT-8, 4.76 µg/mL (≈ 20.8 µM).

For the compound `CC1=CC(=O)c2[nH]c3ccc(F)cc3c2C1=O`, the EC50 in the test with SK-MEL-5 worked out at 2.51 µg/mL (≈ 11 µM); with COLO 205, 9.19 µg/mL (≈ 40.1 µM); in the test with KB it was 5.25 µg/mL (≈ 22.9 µM); with HCT-8, 5.88 µg/mL (≈ 25.7 µM).

In turn, `COc1cc(CO)cc2c1[nH]c1ccccc12` [KOENOLINE] showed a GI50 in the test with NCI-H226 of 1.74 µM. Besides, the TGI in the test on NCI-H226 (read-out: pTGI) came to 5.25 µM.
